Laboratory results as given in ChEMBL document CHEMBL1811806, “Synthesis and biological evaluation of 4β-acrylamidopodophyllotoxin congeners as DNA damaging agents” (2011).
Active and inactive are the calls of the source. The calls are words filed in the database; no cut-off is given here.

Key:
[1] = Cytotoxicity against human DWD cells after 48 hrs by sulforhodamine B assay; format: functional
Outline: (§1)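 SRB growth assay, 48 h continuous exposure. Cells grown in DMEM with 10% FBS and 2 mM L-glutamine, plated at densities set by doubling time, preincubated 24 h at 37 °C, 5% CO2. Four concentrations (0.1, 1, 10, 100 µM) in triplicate wells. TCA fixation, 0.4% SRB staining, absorbance at 540 nm against 690 nm reference. GI50 from time-zero-corrected growth; repeated three times.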

[2] = system: MCF7; experiment: Cytotoxicity against human MCF7 cells after 48 hrs by sulforhodamine B assay; format: functional; conditions: MCF7, 48 h; outline: as §1
[3] = system: ZR-75-1; experiment: Cytotoxicity against human ZR-75-1 cells after 48 hrs by sulforhodamine B assay; format: functional; conditions: ZR-75-1, 48 h; outline: as §1
[4] = system: COLO 205; experiment: Cytotoxicity against human COLO205 cells after 48 hrs by sulforhodamine B assay; format: functional; conditions: COLO 205, 48 h; outline: as §1
[5] = system: A2780; experiment: Cytotoxicity against human A2780 cells after 48 hrs by sulforhodamine B assay; format: functional; conditions: A2780, 48 h; outline: as §1
[6] = Cytotoxicity against human Gurav cells after 48 hrs by sulforhodamine B assay; format: functional; outline: as §1
[7] = system: MCF7; experiment: Cell cycle arrest in human MCF7 cells assessed as accumulation at G2/M phase at 2 uM after 24 hrs by propidium iodide staining based flow cytometry (reference value: 26.42%); format: functional
[8] = system: MCF7; experiment: Cytotoxicity against human MCF7 cells at 2 to 4 uM after 24 hrs by MTT assay; format: functional, cell-based
Outline: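 MCF-7 cells in DMEM with 10% fetal calf serum and penicillin/streptomycin, seeded at 10,000 cells/well and incubated overnight. Treated at 2 and 4 µM for 24 h, then medium replaced with MTT and incubated 2 h at 37 °C. Formazan dissolved in extraction buffer and read at 570 nm.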

[9] = system: MCF7; experiment: Cell cycle arrest in human MCF7 cells assessed as accumulation at GO phase at 2 uM after 24 hrs by propidium iodide staining based flow cytometry (reference value: 6.09%); format: functional
[10] = system: MCF7; experiment: Cell cycle arrest in human MCF7 cells assessed as accumulation at G1 phase at 2 uM after 24 hrs by propidium iodide staining based flow cytometry (reference value: 60.5%); format: functional
[11] = system: MCF7; experiment: Induction of apoptosis in human MCF7 cells assessed as double-strand DNA breaks at 2 uM after 24 hrs measured as phosphorylation at ser-139 on H2AX protein by immunostaining relative to control; format: functional
Outline: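 MCF-7 cells on coverslips treated 24 h at 2 µM, fixed in 4% paraformaldehyde for 20 min at room temperature, blocked with 1% BSA for 60 min. Anti-γ-H2AX (Ser139) antibody at 1:100 for 2 h at room temperature, then FITC-conjugated anti-rabbit secondary for 1 h. Foci-positive cells scored as percentage against DMSO control.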

[12] = system: MCF7; experiment: Cell cycle arrest in human MCF7 cells assessed as accumulation at S phase at 2 uM after 24 hrs by propidium iodide staining based flow cytometry (reference value: 6.99%); format: functional
[13] = system: A549; experiment: Cytotoxicity against human A549 cells after 48 hrs by sulforhodamine B assay; format: functional; conditions: A549, 48 h; outline: as §1
[14] = system: HOP-62; experiment: Cytotoxicity against human HOP62 cells after 48 hrs by sulforhodamine B assay; format: functional; conditions: HOP-62, 48 h; outline: as §1
[15] = system: MCF7; experiment: Induction of apoptosis in human MCF7 cells assessed as single-strand DNA break at 2 uM after 24 hrs by comet assay relative to control; format: functional
Outline: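 Alkaline comet assay in MCF-7 cells after 24 h at 2 µM. Electrophoresis 20 min at 40 V in 0.5% TBE pH 8, SYBR Green I stain, fluorescence microscopy; percentage of cells with tails scored.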

Structure (SMILES)	GI50 [1] [nM]	GI50 [2] [nM]	GI50 [3] [nM]	GI50 [4] [nM]	GI50 [5] [nM]	GI50 [6] [nM]	Activity [7] [%]	Activity [8]	Activity [9] [%]	Activity [10] [%]	Activity [11]	Activity [12] [%]	GI50 [13] [nM]	GI50 [14] [nM]	Activity [15] [%]
COc1ccc(/C=C(/C(=O)N[C@@H]2c3cc4c(cc3[C@@H](c3cc(OC)c(OC)c(OC)c3)[C@H]3C(=O)OC[C@@H]32)OCO4)c2cc(OC)c(OC)c(OC)c2)cc1	2300	2900	2900	170	2500	2200	–	–	–	–	–	–	–	–	–
COc1cc([C@@H]2c3cc4c(cc3[C@H](O)[C@H]3COC(=O)[C@H]23)OCO4)cc(OC)c1OC [PODOFILOX]	–	–	–	–	–	–	86.59	inactive	5.9	2.38	inactive	5.13	–	–	–
COc1cc(/C(=C\c2cccc([N+](=O)[O-])c2)C(=O)N[C@@H]2c3cc4c(cc3[C@@H](c3cc(OC)c(OC)c(OC)c3)[C@H]3C(=O)OC[C@@H]32)OCO4)cc(OC)c1OC	< 100	2700	–	–	2500	2100	–	–	–	–	–	–	2400	170	–
COc1ccccc1/C=C(/C(=O)N[C@@H]1c2cc3c(cc2[C@@H](c2cc(OC)c(OC)c(OC)c2)[C@H]2C(=O)OC[C@@H]21)OCO3)c1ccc([N+](=O)[O-])cc1	–	–	–	–	–	–	–	Active	–	–	–	–	–	–	–
COc1ccc(/C=C(/C(=O)N[C@@H]2c3cc4c(cc3[C@@H](c3cc(OC)c(OC)c(OC)c3)[C@H]3C(=O)OC[C@@H]32)OCO4)c2cc(OC)c(OC)c(OC)c2)cc1O	–	–	–	–	–	–	–	–	–	–	–	–	2900	2900	–
COc1ccc(F)c(/C=C(/C(=O)N[C@@H]2c3cc4c(cc3[C@@H](c3cc(OC)c(OC)c(OC)c3)[C@H]3C(=O)OC[C@@H]32)OCO4)c2cc(OC)c(OC)c(OC)c2)c1	–	–	2700	–	–	2500	–	–	–	–	–	–	–	–	–
COc1cc(/C(=C\c2ccc(O)cc2)C(=O)N[C@@H]2c3cc4c(cc3[C@@H](c3cc(OC)c(OC)c(OC)c3)[C@H]3C(=O)OC[C@@H]32)OCO4)cc(OC)c1OC	2700	–	2700	–	–	2700	–	–	–	–	–	–	2300	2600	–
COc1ccccc1/C=C(/C(=O)N[C@@H]1c2cc3c(cc2[C@@H](c2cc(OC)c(OC)c(OC)c2)[C@H]2C(=O)OC[C@@H]21)OCO3)c1ccccc1[N+](=O)[O-]	–	–	–	–	–	–	–	Active	–	–	–	–	–	–	–
COc1ccc(/C=C\c2cc(OC)c(OC)c(OC)c2)cc1O [COMBRETASTATIN A4]	–	–	–	–	–	–	84.41	–	5.07	2.49	50%	8.03	–	–	–
COc1ccc(/C=C(/C(=O)N[C@@H]2c3cc4c(cc3[C@@H](c3cc(OC)c(OC)c(OC)c3)[C@H]3C(=O)OC[C@@H]32)OCO4)c2cc(OC)c(OC)c(OC)c2)cc1F	–	2700	–	2400	–	–	–	–	–	–	–	–	–	–	–
COc1cc(/C(=C\c2ccc(O)c([N+](=O)[O-])c2)C(=O)N[C@@H]2c3cc4c(cc3[C@@H](c3cc(OC)c(OC)c(OC)c3)[C@H]3C(=O)OC[C@@H]32)OCO4)cc(OC)c1OC	< 100	2700	180	2000	2200	190	–	–	–	–	–	–	–	190	–
COc1cc(/C=C(/C(=O)N[C@@H]2c3cc4c(cc3[C@@H](c3cc(OC)c(OC)c(OC)c3)[C@H]3C(=O)OC[C@@H]32)OCO4)c2cc(OC)c(OC)c(OC)c2)ccc1O	–	–	2900	–	–	–	–	–	–	–	–	–	2400	2500	–
COc1cc(/C=C(/C(=O)N[C@@H]2c3cc4c(cc3[C@@H](c3cc(OC)c(OC)c(OC)c3)[C@H]3C(=O)OC[C@@H]32)OCO4)c2cc(OC)c(OC)c(OC)c2)ccc1F	–	–	2200	–	–	2400	–	–	–	–	–	–	–	2500	–
COc1cccc(/C=C(/C(=O)N[C@@H]2c3cc4c(cc3[C@@H](c3cc(OC)c(OC)c(OC)c3)[C@H]3C(=O)OC[C@@H]32)OCO4)c2cc(OC)c(OC)c(OC)c2)c1	2200	< 100	180	–	< 100	2100	36.35	Active	4.83	52.49	–	6.43	2700	180	–
COc1ccccc1/C(=C\c1ccc([N+](=O)[O-])cc1)C(=O)O	–	–	–	–	–	–	20.12	inactive	3.07	66.28	30%	10.53	–	–	20
COc1cccc2c1C(=O)c1c(O)c3c(c(O)c1C2=O)C[C@@](O)(C(=O)CO)C[C@@H]3O[C@H]1C[C@H](N)[C@H](O)[C@H](C)O1 [DOXORUBICIN]	< 100	130	110	< 100	< 100	< 100	–	–	–	–	–	–	< 100	150	–
COc1ccc(/C=C(/C(=O)N[C@@H]2c3cc4c(cc3[C@@H](c3cc(OC)c(OC)c(OC)c3)[C@H]3C(=O)OC[C@@H]32)OCO4)c2cc(OC)c(OC)c(OC)c2)cc1[N+](=O)[O-]	2900	–	2200	2700	2500	2600	–	–	–	–	–	–	–	2300	–
COc1cc([C@@H]2c3cc4c(cc3[C@@H](O[C@@H]3O[C@@H]5CO[C@@H](C)O[C@H]5[C@H](O)[C@H]3O)[C@H]3COC(=O)[C@H]23)OCO4)cc(OC)c1O [ETOPOSIDE]	600	2100	200	130	1300	500	62.86	Active	7.54	17.29	70%	12.31	3080	800	10
COc1ccc(/C=C(/C(=O)N[C@@H]2c3cc4c(cc3[C@@H](c3cc(OC)c(OC)c(OC)c3)[C@H]3C(=O)OC[C@@H]32)OCO4)c2cc(OC)c(OC)c(OC)c2)c(F)c1	190	2400	2500	–	2700	180	–	–	–	–	–	–	2100	170	–
COc1cc(/C(=C\c2ccc([N+](=O)[O-])cc2)C(=O)N[C@@H]2c3cc4c(cc3[C@@H](c3cc(OC)c(OC)c(OC)c3)[C@H]3C(=O)OC[C@@H]32)OCO4)cc(OC)c1OC	2400	–	2200	2100	2600	2100	–	–	–	–	–	–	–	2700	–
